IC50 and MIC data for nine molecules are collected here from ChEMBL document CHEMBL4261620, “Design, synthesis, and biological evaluation of 4-chloro-2H-thiochromenes featuring nitrogen-containing side chains as potent antifungal agents” (Bioorg Med Chem Lett, 2018).

SMILES strings stand for the structures. Converted amounts (≈) assume the structure as drawn.

One assay relates to H9c2. The experiment in a line: Cytotoxicity against rat H9c2 cells by MTT assay. It counts as cell-based.
Another assay deals with Candida tropicalis. In words: Antifungal activity against Candida tropicalis cgmcc 2.3739 after 2 to 7 days by broth microdilution method. It counts as functional. The gist of the method: (§1)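 Broth microdilution in 96-well plates per NCCLS. Compounds and fluconazole reference dissolved in DMSO, serially diluted in growth medium, then inoculum suspension added, final concentrations 128 to 0.25 µg/mL (twofold series). Incubated at 32°C. MIC read visually after 2-7 d.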
On the technique in general: Broth dilution looks for growth in wells or tubes with falling amounts of substance.

The subject of assay [1] is Candida albicans. The experiment in a line: Antifungal activity against Candida albicans cpcc 400616 after 2 to 7 days by broth microdilution method. It is filed as functional. The gist of the method:
as §1

For another assay, the system named is Cryptococcus neoformans. In words: Antifungal activity against Cryptococcus neoformans cgmcc 2.3161 after 2 to 7 days by broth microdilution method. It is filed as functional. The gist of the method:
as §1

A further assay relates to Aspergillus fumigatus. The experiment in a line: Antifungal activity against Aspergillus fumigatus cgmcc 3.7795 after 2 to 7 days by broth microdilution method. It is filed as functional. The gist of the method:
as §1

The next assay deals with A549. In words: Cytotoxicity against human A549 cells by MTT assay. It is filed as cell-based.
The subject of assay [2] is Candida albicans. The experiment in a line: Antifungal activity against fluconazole-sensitive Candida albicans ATCC SC5314 after 2 to 7 days by broth microdilution method. It is filed as functional. In a few lines: as §1
The next assay relates to HepG2. The experiment in a line: Cytotoxicity against human HepG2 cells by MTT assay. It counts as cell-based. In general terms: Formazan colour is commonly taken as a measure of viable cells.
The subject of assay [3] is Candida albicans. In words: Antifungal activity against fluconazole-resistant Candida albicans 103 after 2 to 7 days by broth microdilution method. It is filed as functional. In a few lines: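 Broth microdilution per NCCLS. Compounds dissolved in DMSO, serially diluted in growth medium, then inoculum suspension added to give final concentrations of 128 to 0.25 µg/mL (twofold steps). Plates incubated at 32°C. MIC read by visual observation after 2-7 d. Fluconazole served as reference drug.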

The next assay relates to HT-29. In words: Cytotoxicity against human HT-29 cells by MTT assay. It is filed as cell-based.

With `CC(C)N(CC1=C(Cl)c2cc(Br)ccc2SC1)C(C)C`, the concentration for half-maximal inhibition (IC50) was greater than 100 µg/mL in the assay on H9c2, 36 µg/mL (≈ 96.2 µM) in the assay with A549, greater than 100 µg/mL with HepG2 and greater than 100 µg/mL with HT-29. Besides, the minimum inhibitory concentration (MIC) with Candida tropicalis is greater than 128 µg/mL; in the assay on Candida albicans [1], 0.5 µg/mL (≈ 1.33 µM); in the assay on Cryptococcus neoformans, 0.25 µg/mL (≈ 0.667 µM); against Aspergillus fumigatus, greater than 128 µg/mL; with Candida albicans [2], 0.5 µg/mL (≈ 1.33 µM); in the assay on Candida albicans [3] it was 0.5 µg/mL (≈ 1.33 µM).

On to `COc1cccc2c1C(=O)c1c(O)c3c(c(O)c1C2=O)C[C@@](O)(C(=O)CO)C[C@@H]3O[C@H]1C[C@H](N)[C@H](O)[C@H](C)O1`, for which the IC50 in the assay on H9c2 was 0.29 µg/mL (≈ 0.534 µM); in the assay with A549, 1.77 µg/mL (≈ 3.26 µM); in the assay on HepG2, 2.9 µg/mL (≈ 5.34 µM); in the assay with HT-29 it was 1.44 µg/mL (≈ 2.65 µM).

Regarding `CCN(CC)CC1=C(Cl)c2cc(Cl)ccc2SC1`, the IC50 in the assay with H9c2, in the assay on A549, with HepG2 and in the assay on HT-29 was greater than 100 µg/mL each time. Moreover, the minimal inhibitory concentration (MIC) against Candida tropicalis was 2 µg/mL (≈ 6.62 µM); in the assay with Candida albicans [1], 4 µg/mL (≈ 13.2 µM); in the assay with Cryptococcus neoformans, 1 µg/mL (≈ 3.31 µM); in the assay on Aspergillus fumigatus it was greater than 128 µg/mL; against Candida albicans [2], 0.5 µg/mL (≈ 1.65 µM); in the assay on Candida albicans [3] it was 8 µg/mL (≈ 26.5 µM).

With `O=CC1=C(Cl)c2cc(Br)ccc2SC1`, the IC50 is greater than 100 µg/mL with H9c2, greater than 100 µg/mL with A549, 26.6 µg/mL (≈ 91.9 µM) in the assay with HepG2 and 28.8 µg/mL (≈ 99.4 µM) with HT-29. The minimal inhibitory concentration (MIC) against Candida tropicalis was 64 µg/mL (≈ 221 µM); against Candida albicans [1], 32 µg/mL (≈ 111 µM); with Cryptococcus neoformans, 32 µg/mL (≈ 111 µM); against Aspergillus fumigatus it was greater than 128 µg/mL; in the assay with Candida albicans [2], 16 µg/mL (≈ 55.3 µM); against Candida albicans [3], 64 µg/mL (≈ 221 µM).

With `O=CC1=C(Cl)c2cc(Cl)ccc2SC1`, the IC50 is greater than 100 µg/mL with H9c2, greater than 100 µg/mL with A549, 21.5 µg/mL (≈ 87.8 µM) in the assay on HepG2 and 18.4 µg/mL (≈ 75.2 µM) in the assay on HT-29. Besides, the minimum inhibitory concentration (MIC) with Candida tropicalis was 32 µg/mL (≈ 131 µM); in the assay on Candida albicans [1] it was 64 µg/mL (≈ 261 µM); in the assay on Cryptococcus neoformans, 32 µg/mL (≈ 131 µM); with Aspergillus fumigatus, greater than 128 µg/mL; with Candida albicans [2] it was 32 µg/mL (≈ 131 µM); with Candida albicans [3] it was 64 µg/mL (≈ 261 µM).

`Cc1ccc2c(c1)C(=O)CCS2`: the MIC is 4 µg/mL (≈ 22.4 µM) in the assay with Candida tropicalis; 16 µg/mL (≈ 89.8 µM) in the assay with Candida albicans [1]; 32 µg/mL (≈ 180 µM) in the assay with Cryptococcus neoformans; greater than 128 µg/mL in the assay with Aspergillus fumigatus; 8 µg/mL (≈ 44.9 µM) against Candida albicans [2]; 64 µg/mL (≈ 359 µM) against Candida albicans [3].

On to `O=CC1=C(Cl)c2cc(F)ccc2SC1`, for which the MIC was 16 µg/mL (≈ 70 µM) in the assay on Candida tropicalis; 64 µg/mL (≈ 280 µM) in the assay with Candida albicans [1]; 32 µg/mL (≈ 140 µM) with Cryptococcus neoformans; greater than 128 µg/mL against Aspergillus fumigatus; 64 µg/mL (≈ 280 µM) in the assay with Candida albicans [2]; 64 µg/mL (≈ 280 µM) in the assay on Candida albicans [3].

For `Cc1ccc2c(c1)C(Cl)=C(C=O)CS2`, the MIC in the assay with Candida tropicalis was 64 µg/mL (≈ 285 µM); against Candida albicans [1] it was 32 µg/mL (≈ 142 µM); with Cryptococcus neoformans it was 64 µg/mL (≈ 285 µM); against Aspergillus fumigatus, greater than 128 µg/mL; in the assay on Candida albicans [2] it was 16 µg/mL (≈ 71.2 µM); with Candida albicans [3], 64 µg/mL (≈ 285 µM).

As to `OC(Cn1cncn1)(Cn1cncn1)c1ccc(F)cc1F` [FLUCONAZOLE], the half-maximal inhibitory concentration (IC50) with H9c2, in the assay on A549, with HepG2 and with HT-29 was greater than 100 µg/mL in each case. In addition, the minimum inhibitory concentration (MIC) is 2 µg/mL (≈ 6.53 µM) in the assay on Candida tropicalis; 4 µg/mL (≈ 13.1 µM) in the assay with Candida albicans [1]; 1 µg/mL (≈ 3.27 µM) against Cryptococcus neoformans; greater than 128 µg/mL against Aspergillus fumigatus; 1 µg/mL (≈ 3.27 µM) against Candida albicans [2]; 32 µg/mL (≈ 104 µM) in the assay with Candida albicans [3].

The term IC50 denotes the concentration that gives 50% inhibition. Higher therefore signals weaker potency in that assay. In general, MIC refers to the lowest concentration that inhibits growth of the organism.
